Source: ChEMBL document CHEMBL4138318, “Discovery of 5-Cyano-6-phenylpyrimidin Derivatives Containing an Acylurea Moiety as Orally Bioavailable Reversal Agents against P-Glycoprotein-Mediated Mutidrug Resistance” (J Med Chem, 2018)
Calls of active or inactive are those of the source. The rule behind the calls is not given here.

Experiments:
[1] = target: T1, ATP-dependent translocase ABCB1 (Homo sapiens, UniProt P08183); assay: Inhibition of ABCB1 in human SW620/AD300 cells assessed as potentiation of paclitaxel-induced cytotoxicity by measuring fold reduction in paclitaxel IC50 at 0.5 uM after 72 hrs by MTT assay; type: cell-based
Method in brief: (§1)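 SW620/AD300 cells (~5×10^3/well) treated with graded paclitaxel with or without modulator (2 µM, or 0.5-2 µM in dose series; 0.1% DMSO solvent control) for 72 h; MTT (5 mg/mL stock) added 4 h, absorbance 490 nm. IC50 as mean ± SD of three independent runs; reversal fold = paclitaxel IC50 without/with modulator.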

[2] = Cytotoxicity against human SW620/AD300 cells assessed as survival at 2 uM after 72 hrs by MTT assay relative to control; type: cell-based; settings: read-out: Survival
[3] = target: T1, ATP-dependent translocase ABCB1; assay: Inhibition of ABCB1 in human SW620/AD300 cells assessed as potentiation of paclitaxel-induced cytotoxicity after 72 hrs by MTT assay; type: cell-based; method in brief: as §1
[4] = Cytotoxicity against human SW620 cells assessed as survival at 2 uM after 72 hrs by MTT assay relative to control; type: cell-based, SW-620; settings: read-out: Survival
[5] = target: T1, ATP-dependent translocase ABCB1; assay: Inhibition of ABCB1 in human SW620/AD300 cells assessed as potentiation of paclitaxel-induced cytotoxicity by measuring fold reduction in paclitaxel IC50 at 2 uM after 72 hrs by MTT assay relative to paclitaxel alone; type: cell-based; method in brief: as §1
Cytochrome P450 3A4 = Cytochrome P450 3A4 (Homo sapiens, UniProt P08684); assay: Inhibition of recombinant human CYP3A4 up to 32 uM in presence of NADPH generating system by fluorescence assay; type: ADME; settings: recombinant enzyme
[6] = target: T1, ATP-dependent translocase ABCB1; assay: Inhibition of ABCB1 in human SW620/AD300 cells assessed as decrease in rhodamine 123 efflux up to 4 uM preincubated for 4 hrs followed by 30 mins incubation in Rho-123 containing medium and subsequent incubation in Rho-123 free medium up to 120 mins by flow cytometry; type: cell-based
Method in brief: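 Cells loaded with rhodamine 123 as in the accumulation assay (4 h compound pre-exposure, 1 µg/mL dye 30 min, 37℃), then kept in dye-free medium with or without reversal agent for 30, 60, 90 or 120 min at 37℃; intracellular fluorescence read by flow cytometry at 488/530 nm. Three independent experiments.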

SW620/AD300 = assay: Effect on subcellular localization of ABCB1 in human SW620/AD300 cells at 2 uM after 48 hrs by Hoechst 33258 staining-based immunofluorescence assay; type: functional, cell-based
Method in brief: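 About 1×10^4 cells on coverslips incubated with compound 48 h, fixed in 4% paraformaldehyde ≥20 min, blocked 2 h in PBS with 5% BSA, anti-ABCB1 primary overnight at 4℃, Alexa Fluor 488 anti-goat secondary 2 h, nuclei stained with Hoechst 33258 20 min; imaged by laser scanning confocal microscopy.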

[7] = target: T1, ATP-dependent translocase ABCB1; assay: Inhibition of ABCB1 in human SW620/AD300 cells assessed as potentiation of paclitaxel-induced cytotoxicity by measuring fold reduction in paclitaxel IC50 at 1 uM after 72 hrs by MTT assay; type: cell-based; method in brief: as §1

T1 sequence (P08183 whole entry): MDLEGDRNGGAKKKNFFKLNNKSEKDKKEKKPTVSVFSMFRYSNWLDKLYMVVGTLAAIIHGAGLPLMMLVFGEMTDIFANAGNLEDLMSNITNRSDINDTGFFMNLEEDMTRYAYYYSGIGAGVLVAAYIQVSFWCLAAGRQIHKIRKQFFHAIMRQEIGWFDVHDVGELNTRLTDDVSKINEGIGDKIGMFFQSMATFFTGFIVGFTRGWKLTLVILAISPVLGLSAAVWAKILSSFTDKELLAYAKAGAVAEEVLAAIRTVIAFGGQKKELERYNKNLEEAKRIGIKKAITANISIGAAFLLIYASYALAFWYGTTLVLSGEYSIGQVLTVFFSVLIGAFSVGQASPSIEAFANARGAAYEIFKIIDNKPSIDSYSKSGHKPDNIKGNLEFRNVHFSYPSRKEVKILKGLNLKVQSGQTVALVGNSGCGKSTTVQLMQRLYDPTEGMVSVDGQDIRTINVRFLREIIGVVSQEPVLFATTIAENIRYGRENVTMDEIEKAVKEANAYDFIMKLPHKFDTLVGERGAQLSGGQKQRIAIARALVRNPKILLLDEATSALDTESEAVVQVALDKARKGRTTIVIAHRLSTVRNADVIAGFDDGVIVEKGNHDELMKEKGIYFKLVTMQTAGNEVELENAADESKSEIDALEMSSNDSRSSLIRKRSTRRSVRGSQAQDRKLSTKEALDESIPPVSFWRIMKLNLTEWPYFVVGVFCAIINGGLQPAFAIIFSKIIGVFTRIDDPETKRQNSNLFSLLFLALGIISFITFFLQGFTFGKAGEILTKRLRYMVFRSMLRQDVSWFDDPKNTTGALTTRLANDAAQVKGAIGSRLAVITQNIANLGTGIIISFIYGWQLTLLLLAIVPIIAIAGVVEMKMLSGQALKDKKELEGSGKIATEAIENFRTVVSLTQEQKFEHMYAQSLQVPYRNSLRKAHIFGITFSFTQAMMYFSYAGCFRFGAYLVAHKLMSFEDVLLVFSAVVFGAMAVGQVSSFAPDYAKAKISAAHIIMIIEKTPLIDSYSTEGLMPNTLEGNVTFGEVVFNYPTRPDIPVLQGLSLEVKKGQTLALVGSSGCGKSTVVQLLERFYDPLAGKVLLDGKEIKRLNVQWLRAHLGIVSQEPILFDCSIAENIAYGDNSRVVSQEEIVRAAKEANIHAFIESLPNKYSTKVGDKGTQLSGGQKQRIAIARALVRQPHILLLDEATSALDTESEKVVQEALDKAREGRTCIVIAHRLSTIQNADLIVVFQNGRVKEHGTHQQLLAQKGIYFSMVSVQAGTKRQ
Cytochrome P450 3A4, sequence (P08684 whole entry): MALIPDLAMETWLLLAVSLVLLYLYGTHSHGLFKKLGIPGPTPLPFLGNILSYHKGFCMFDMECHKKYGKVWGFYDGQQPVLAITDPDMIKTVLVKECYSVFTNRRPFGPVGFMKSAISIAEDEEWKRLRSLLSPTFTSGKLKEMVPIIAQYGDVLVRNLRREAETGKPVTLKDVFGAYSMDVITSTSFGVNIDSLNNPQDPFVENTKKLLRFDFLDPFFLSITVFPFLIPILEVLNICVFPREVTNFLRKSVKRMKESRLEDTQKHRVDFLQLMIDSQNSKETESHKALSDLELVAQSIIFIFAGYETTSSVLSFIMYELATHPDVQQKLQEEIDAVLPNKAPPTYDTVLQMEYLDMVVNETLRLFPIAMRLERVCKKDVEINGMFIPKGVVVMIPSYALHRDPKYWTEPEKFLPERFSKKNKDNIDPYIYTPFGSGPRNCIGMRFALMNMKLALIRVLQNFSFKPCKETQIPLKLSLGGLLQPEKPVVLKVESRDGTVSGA

Row | Structure (SMILES) | fold change (FC) [1] | viability at 72 h, 2 µM [2] | inhibition (INH) [3] | viability at 72 h, 2 µM [4] | fold change (FC) [5] | inhibition (INH) (Cytochrome P450 3A4) | inhibition (INH) [6] | Activity (SW620/AD300) | fold change (FC) [7]
1 | COc1cc(-c2nc(SCC(=O)NC(=O)Nc3ccccn3)nc(Nc3ccc(Br)cc3)c2C#N)cc(OC)c1OC | 8.019 | > 90% | Dose-dependent effect | > 90% | 190.27 | Not Active | Active | inactive | 32.2
2 | COc1ccc(CCN(C)CCCC(C#N)(c2ccc(OC)c(OC)c2)C(C)C)cc1OC (stereo unspecified) | – | – | Dose-dependent effect | – | – | – | – | – | –
3 | N#Cc1c(Nc2cccc(Cl)c2)nc(SCC(=O)NC(=O)Nc2ccccn2)nc1-c1ccc(F)c(F)c1 | – | > 90% | – | > 90% | 4.37 | – | – | – | –
4 | COc1cc(-c2nc(SCC(=O)NC(=O)Nc3ccccn3)nc(Nc3cccc(C(F)(F)F)c3)c2C#N)cc(OC)c1OC | – | > 90% | – | > 90% | 58.14 | – | – | – | –
5 | COc1cc(-c2nc(SCc3cn(CC(=O)NC(=O)Nc4ccccn4)nn3)nc(Nc3cccc(C(F)(F)F)c3)c2C#N)cc(OC)c1OC | – | > 90% | – | > 90% | 1.35 | – | – | – | –
6 | COc1cc(-c2nc(SCC(=O)NC(=O)Nc3ccccc3)nc(Nc3cccc(Cl)c3)c2C#N)cc(OC)c1OC | 37.04 | > 90% | Dose-dependent effect | > 90% | 261.63 | Not Active | Active | inactive | 26.33
7 | CC(C)c1ccc(-c2nc(SCc3cn(CC(=O)NC(=O)Nc4ccccn4)nn3)nc(Nc3ccccc3)c2C#N)cc1 | – | > 90% | – | > 90% | 1.65 | – | – | – | –
8 | COc1ccccc1Nc1nc(SCC(=O)NC(=O)Nc2ccccn2)nc(-c2cc(OC)c(OC)c(OC)c2)c1C#N | – | > 90% | – | > 90% | 8.67 | – | – | – | –
9 | N#Cc1c(Nc2ccc(Cl)cc2)nc(SCC(=O)NC(=O)Nc2ccccn2)nc1-c1ccc(Cl)cc1 | – | > 90% | – | > 90% | 2.32 | – | – | – | –
10 | COc1ccccc1Nc1nc(SCC(=O)NC(=O)Nc2ccccn2)nc(-c2ccc(F)c(F)c2)c1C#N | – | > 90% | – | > 90% | 13.42 | – | – | – | –
11 | COc1cc(-c2nc(SCC(=O)NC(=O)Nc3ccccn3)nc(Nc3ccccc3Cl)c2C#N)cc(OC)c1OC | – | > 90% | – | > 90% | 38.05 | – | – | – | –
12 | CC(C)c1ccc(-c2nc(SCc3cn(CC(=O)NC(=O)Nc4ccccn4)nn3)nc(Nc3ccc(F)cc3)c2C#N)cc1 | – | > 90% | – | > 90% | 2.11 | – | – | – | –
